{"source": "paper PMC7080047", "about": "(Medicinal Chemistry Research, 2014)", "key": {"HIV-1": {"tested_on": "HIV-1", "test": "antiviral activity, HIV-1 in CEM cells", "type": "cell-based", "details": "Human immunodeficiency virus 1, CCRF-CEM, read-out: antiviral EC50"}, "HIV-2": {"tested_on": "HIV-2", "test": "antiviral activity, HIV-2 in CEM cells", "type": "cell-based", "details": "Human immunodeficiency virus 2, CCRF-CEM, read-out: antiviral EC50"}, "HSV-1": {"tested_on": "HSV-1", "test": "antiviral activity, HSV-1 in HeLa cells", "type": "cell-based", "details": "Human alphaherpesvirus 1, HeLa, read-out: antiviral EC50"}, "HSV-2": {"tested_on": "HSV-2", "test": "antiviral activity, HSV-2 in HeLa cells", "type": "cell-based", "details": "Human alphaherpesvirus 2, HeLa, read-out: antiviral EC50"}, "vaccinia virus": {"tested_on": "vaccinia virus", "test": "antiviral activity, vaccinia virus in HeLa cells", "type": "cell-based", "details": "Orthopoxvirus vaccinia, read-out: antiviral EC50"}, "[1]": {"tested_on": "vesicular stomatitis virus (VSV)", "test": "microbe, parasite or virus in culture", "type": "cell-based", "details": "HeLa, read-out: antiviral EC50"}, "Feline herpes virus": {"tested_on": "Feline herpes virus", "test": "antiviral activity, Feline herpes virus in CRFK cells", "type": "cell-based", "details": "read-out: antiviral EC50"}, "[2]": {"tested_on": "respiratory syncytial virus (RSV)", "test": "antiviral activity, respiratory syncytial virus in HeLa cells", "type": "cell-based", "details": "human respiratory syncytial virus, read-out: antiviral EC50"}, "Parainfluenza 3-virus": {"tested_on": "Parainfluenza 3-virus", "test": "antiviral activity, Parainfluenza 3-virus in MDCK cells", "type": "cell-based", "details": "read-out: antiviral EC50"}, "Reovirus-1": {"tested_on": "Reovirus-1", "test": "antiviral activity, Reovirus-1 in MDCK cells", "type": "cell-based", "details": "read-out: antiviral EC50"}, "Punta Toro virus": {"tested_on": "Punta Toro virus", "test": "antiviral activity, Punta Toro virus in MDCK cells", "type": "cell-based", "details": "read-out: antiviral EC50"}, "[3]": {"tested_on": "viruses such as members of the Herpes, Picorna, and Pox groups", "details": "ref Marcialis et al., 1973, 1974, La Colla et al., 1975; cited from earlier work"}, "[4]": {"tested_on": "immune-activated NO production by mouse peritoneal cells", "test": "in vitro nitric oxide", "type": "cell-based", "details": "for IC50: read-out: NO-inhibitory IC 50, LPS/IFN-γ stimulated mouse peritoneal cells, 24 h; for concentration at which NO-suppressive effects were already apparent: dose-response, Fig. 2", "in_short": "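Peritoneal lavage cells (8 mL saline) pooled from 4–10 female C57BL/6 mice, 8–10 weeks old, seeded at 2 × 10^6 cells/mL in RPMI-1640 with 10% FBS, 37 °C, 5% CO2. Test compound (DMSO stock diluted in medium; DMSO control) added for 24 h with IFN-γ 0.5 ng/mL plus E. coli LPS 0.1 ng/mL, duplicates. Supernatant nitrite measured by Griess reagent at A540 against a nitrite standard curve, expressed as % of control.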"}, "[5]": {"tested_on": "NO production in chicken macrophages", "details": "ref Sung et al., 1994; cited from earlier work"}}}
{"compound": "Nc1nc(Cl)cc(Cl)n1", "note": "[Compound B1, 2-amino-4,6-dichloropyrimidine]", "values": [{"measurement": "EC50", "setting": "HIV-1", "value": "> 100", "unit": "µg/mL"}, {"measurement": "EC50", "setting": "HIV-2", "value": "> 100", "unit": "µg/mL"}, {"measurement": "EC50", "setting": "HSV-1", "value": "> 100", "unit": "µg/mL"}, {"measurement": "EC50", "setting": "HSV-2", "value": "> 100", "unit": "µg/mL"}, {"measurement": "EC50", "setting": "vaccinia virus", "value": "> 100", "unit": "µg/mL"}, {"measurement": "EC50", "setting": "[1]", "value": "> 100", "unit": "µg/mL"}, {"measurement": "EC50", "setting": "Feline herpes virus", "value": "> 100", "unit": "µg/mL"}, {"measurement": "EC50", "setting": "[2]", "value": "> 100", "unit": "µg/mL"}, {"measurement": "EC50", "setting": "Parainfluenza 3-virus", "value": "> 100", "unit": "µg/mL"}, {"measurement": "EC50", "setting": "Reovirus-1", "value": "> 100", "unit": "µg/mL"}, {"measurement": "EC50", "setting": "Punta Toro virus", "value": "> 100", "unit": "µg/mL"}, {"measurement": "concentration required for antiviral activities described in the literature", "setting": "[3]", "value": "~100", "unit": "µg/mL"}]}
{"compound": "N-(3-aminomethyl)-benzylacetamide [1,400 W, reference compound]", "values": [{"measurement": "IC50", "setting": "[4]", "value": 3.87, "unit": "µM"}]}
{"compound": "C#CCc1c(Cl)nc(N)nc1Cl", "note": "[Compound B6, 4,6-Dichloro-5-(prop-2-yn-1-yl)pyrimidin-2-amine]", "values": [{"measurement": "concentration at which NO-suppressive effects were already apparent", "setting": "[4]", "value": 2.5, "unit": "µM"}]}
{"compound": "N=C(N)NN", "note": "[Aminoguanidine, aminoguanidine, reference compound]", "values": [{"measurement": "IC50", "setting": "[4]", "value": 77.8, "unit": "µM"}]}
{"compound": "Nc1nc(Cl)c(F)c(Cl)n1", "note": "[Compound B12, 5-fluoro-2-amino-4,6-dichloropyrimidine]", "values": [{"measurement": "concentration at which NO-suppressive effects were already apparent", "setting": "[4]", "value": 2.5, "unit": "µM"}, {"measurement": "effect on immune-activated NO production (in words)", "setting": "[4]; mouse peritoneal cells", "value": "nearly completely suppressed the production of NO"}]}
{"compound": "Nc1cc(O)nc(N)n1", "note": "[2,4-diamino-6-hydroxypyrimidine]", "values": [{"measurement": "effect on NO production (in words)", "setting": "[5]", "value": "suppresses NO production"}]}
